# From PubChem
# In the library only some 2.5% were active in any assay of this set; here they are far more common.
# PRMT1 FP inh: inhibitors of human PRMT1; recombinant PRMT1, activity-based probe fluorescence polarization; inhibition, % at 2.79 µM; actives 1.3% (n = 370,000); AID 652257;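 active = inhibition above about 21% made by adding two undisclosed values, limit read from the data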
# TDP2 absorb: blocks human TDP2 phosphodiesterase activity; inhibition, % at 12.8 µM; AID 720702; actives 0.34% (n = 370,000); O95551; recombinant TDP2, T5PNP hydrolysis, p-nitrophenol absorbance 415 nm;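 active = inhibition above the mean of all tested compounds plus 3 SD, set per campaign, cut at about 25% in these data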
# Target sequence (O95551 whole entry, looked up): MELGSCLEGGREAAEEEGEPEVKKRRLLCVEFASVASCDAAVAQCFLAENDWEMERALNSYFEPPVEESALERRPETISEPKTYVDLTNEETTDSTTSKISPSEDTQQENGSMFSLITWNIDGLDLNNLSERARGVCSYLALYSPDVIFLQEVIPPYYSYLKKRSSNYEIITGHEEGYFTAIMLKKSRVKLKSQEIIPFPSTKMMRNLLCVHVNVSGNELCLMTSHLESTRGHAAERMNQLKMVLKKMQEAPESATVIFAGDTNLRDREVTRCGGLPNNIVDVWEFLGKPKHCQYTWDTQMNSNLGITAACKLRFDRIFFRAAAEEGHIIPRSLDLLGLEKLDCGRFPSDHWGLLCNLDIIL
#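 Incubation: 2 h at 37 °C; Test system: recombinant human TDP2; Quantity: enzyme 120 nM; Read-out basis: percent inhibition; Medium: 50 mM Tris-HCl pH 7.5 with Mg2+, KCl, DTT, BSA; Repeats: single replicate; Compound: 12.8 µM single point, 1% DMSO; Signal: epi absorbance; Reagent: 5 mM T5PNP chromogenic substrate; Benchmarks: no-enzyme high, DMSO-plus-enzyme low.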
# Fh CTSL1 inh: counter-screen for PFM18AAP inhibitors: inhibitors of F. hepatica cathepsin L1 | actives 0.49% (n = 300,000) | inhibition, % at 5.96 µM | recombinant F. hepatica cathepsin L1, Z-Leu-Arg-MCA fluorescence;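 active = inhibition above the mean of all tested compounds plus 3 SD, set per screening campaign, cut at about 17% in these data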
# PAD4 FP inh: PAD4 (human) enzyme inhibition | recombinant PAD4, RCA probe fluorescence polarization | Q9UM07 | actives 0.41% (n = 330,000) | inhibition, % at 6.36 µM;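 active = percent inhibition above a cutoff equal to the mean of all tested compounds plus 3 SD, cut at about 15% in these data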
# GSTO1 counter: blocks human GSTO1 in RBBP9 counter-screen; recombinant GSTO1, activity-based probe fluorescence polarization; inhibition, % at 5.96 µM; actives 1.1% (n = 300,000); AID 1974;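 active = inhibition above the campaign mean inhibition plus 3 SD, cut at about 35% in these data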
# Target sequence (P78417 whole entry, looked up): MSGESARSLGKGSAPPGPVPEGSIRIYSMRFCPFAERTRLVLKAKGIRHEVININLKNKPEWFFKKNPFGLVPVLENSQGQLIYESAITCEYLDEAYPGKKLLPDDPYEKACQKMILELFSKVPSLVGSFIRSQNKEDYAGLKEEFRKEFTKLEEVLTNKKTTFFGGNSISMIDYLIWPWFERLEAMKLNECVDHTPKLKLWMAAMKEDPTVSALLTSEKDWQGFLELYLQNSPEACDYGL
# PRMT1 confirm: PRMT1 (human) inhibition, FP confirmation; shares compounds with PRMT1 FP inh; recombinant His-PRMT1, activity-based probe fluorescence polarization; inhibition, % at 2.79 µM; actives 42% (n = 3,300); AID 687036;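 active = mean inhibition across replicates above the hit cutoff derived for the earlier primary screen, cut at about 22% in these data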
# Hits are given with their value; . = inactive; / = no result given.
SMILES,PRMT1 FP inh,TDP2 absorb,Fh CTSL1 inh,PAD4 FP inh,GSTO1 counter,PRMT1 confirm
[O-]/C(=C(\C(=S)Nc1cccc2ccccc12)[n+]1ccccc1)c1ccc(Cl)s1,.,.,.,.,.,/
CC1(C)SCC(C(=O)O)N1C=O (centres undefined),25.8,.,.,.,.,.
COC(=O)[C@]12C[C@H](CC(=O)NCCCN3CCCC3=O)C(=O)N(Cc3ccccc3)C1=C[C@H](COCc1ccccc1)O[C@@H]2C,.,.,/,/,/,/
O=C(c1ccccc1)N1CCC(Oc2cccnc2)CC1,.,.,/,/,/,/
Cc1ccc(/C=C/C(=O)NCC2COc3ccccc3O2)o1 (centres undefined),34.4,.,.,.,.,30.2
C=CCC12C=C(OC)C(=O)C(C1=O)C1c3ccccc3CC12 (centres undefined),.,.,/,/,/,/
CC(=O)N1c2cc(S(=O)(=O)N3CCN(c4ccccc4F)CC3)c(Br)cc2CC1C (centres undefined),.,.,/,/,/,/
COC(=O)[C@]12C[C@H](CC(=O)NCCCCc3ccccc3)C(=O)N(CCc3ccc(OC)c(OC)c3)C1=C[C@H](COCc1ccccc1)O[C@@H]2C,.,.,/,/,/,/
COc1cccc(N2C(=O)CC(N3CCC(C(N)=O)(N4CCCCC4)CC3)C2=O)c1 (centres undefined),54,.,.,.,.,.
Cc1ccc(S(=O)(=O)N(C)[C@H]2C[C@H]3c4[nH]c5cccc(-c6ccccc6)c5c4CCN3C(=O)[C@H]2[C@H](C)O)cc1,.,.,/,/,/,/
Nc1c(C(=O)NCC2CCCO2)sc2nc3c(c(-c4ccco4)c12)CC/C3=C\c1ccco1 (centres undefined),35.6,.,/,/,/,47.4
C/C=C/COC(=O)c1[nH]c2c(c1C)C(=O)CC(c1ccco1)C2 (centres undefined),43,.,.,.,.,.
C[C@H]1C2CC(OC(=O)Nc3cccc(Cl)c3)C(C2)[C@H]2CCCCN21 (some centres undefined),.,.,/,/,/,/
CC(C)N(C)NC(=S)Nc1ccccc1,.,.,.,.,.,/
CC(C)N1CCCCC(NC(=O)c2cccc(F)c2)C1=O (centres undefined),.,.,/,/,/,/
CCOC(=O)C1CCN(C(=O)C(Cc2ccc3c(c2)OCO3)NC(C)=O)CC1 (centres undefined),.,.,/,/,/,/
COc1ccc(NC(=O)C2CSC(C)(C)N2C=O)cc1 (centres undefined),.,.,.,.,.,/
CC1=CC(C)(C)NC(=S)N1c1cccc2cc(S(=O)(=O)O)ccc12,39,.,.,.,.,45
NC(=O)CSCc1nc2ccccc2s1,27,.,.,.,.,.
CCCOc1ccc(N2C(=O)CC(N3CCCC(C(=O)N4CCCC4)C3)C2=O)cc1 (centres undefined),39,.,.,.,.,.
Cc1cc(C)cc(N2C(=O)CC(c3ccccc3)CC2=O)c1,.,.,/,.,/,/
COc1ccc(-c2noc(C3CCCN(C(=O)NC4CCC(C)CC4)C3)n2)cc1 (centres undefined),.,.,/,/,/,/
O=C(CSc1nnc(CNC(=O)c2cccs2)o1)Nc1cccc(Cl)c1,.,.,.,.,.,/
O=C(O)/C=C/C(=O)Nc1cccc2c1-c1ccccc1C2=O,67,.,/,/,/,.
COc1ccc2[nH]c3c(c2c1)CCN[C@]31C(=O)N(C)c2ccc(Br)cc21,.,.,/,/,/,/
SMILES,PRMT1 FP inh,TDP2 absorb,Fh CTSL1 inh,PAD4 FP inh,GSTO1 counter,PRMT1 confirm
Cc1ccc2c(c1)N(CCCC(=O)NCc1c(F)cccc1F)C(=O)CO2,.,.,/,/,/,/
COc1ccc(S[C@]2(C(=O)N3CCOCC3)CC(=O)N(C(=O)C3CC3)[C@@H]2c2ccc(OC)cc2)cc1,36,.,/,/,/,27
COC(=O)[C@]12C[C@H](CC(=O)NCc3cccs3)C(=O)N(Cc3ccc(Cl)cc3Cl)C1=C[C@H](C(C)C)O[C@@H]2C1CC1,.,.,/,/,/,/
CN1C(=O)c2cc(NS(=O)(=O)c3ccc(F)cc3)ccc2OC[C@H]2O[C@@H](CC(=O)NCC(F)(F)F)CC[C@@H]21,.,.,/,/,/,/
COC(=O)c1cc2c(c3c4cc(F)ccc4n(S(=O)(=O)c4ccc(C)cc4)c13)C(=O)N(Cc1ccc(N(C)C)cc1)C2,.,.,/,/,/,/
COC(=O)[C@]12C[C@H](CC(=O)N3CCCCC3)C(=O)N(Cc3cccc4ccccc34)C1=C[C@H](C1CCCC1)O[C@@H]2C,.,.,/,/,/,/
Cc1nc2cc(NC(=O)N3CCN(c4ccccn4)CC3)ccc2o1,.,.,.,.,.,/
O=C1C=CC(=O)c2c(O)c(N3CCN(CCO)CC3)c(Cl)c(O)c21,52,.,/,/,/,85
O=C(Nc1ccc(Cl)c(Cl)c1)C1CCCN1S(=O)(=O)c1cccc2cccnc12 (centres undefined),.,.,/,/,/,/
O=C(c1ccc2c(c1)OCO2)N1CCC(Oc2cccnc2)CC1,.,.,/,/,/,/
O=C(Cc1ccc(Cl)cc1)NCCc1c[nH]c2ccccc12,.,.,.,.,.,/
O=C(OC1CCOC1=O)c1ccc2ncsc2c1 (centres undefined),39,.,.,.,.,.
O=C(/C=C/c1ccco1)c1cccnc1,47,.,.,.,.,.
O=C(NN=Cc1ccc(O)cc1)c1cc(-c2ccc(Cl)cc2)n[nH]1,.,.,/,/,/,/
CCOC(=O)c1c(C)[nH]c(C(=O)COC(=O)CNC(=O)c2ccccc2Cl)c1C,.,.,.,.,.,/
O=C(O)/C=C/C(=O)Nc1ccc(OC(F)(F)F)cc1Br,49.7,.,.,.,.,.
COc1ccccc1N1CCN(N=Cc2ccccc2Br)CC1,.,.,/,/,/,/
Cc1n[nH]c(=S)n(NC(=O)/C=C/C(=O)Nn2c(=S)[nH]nc(C)c2=O)c1=O,29,.,/,/,/,30
O=[N+]([O-])c1ccc(N=Nc2ccc(O)cc2O)cc1,.,.,.,.,.,/
Cc1cccc(N2C(=O)CC(Sc3nnc(C)s3)C2=O)c1 (centres undefined),61,.,.,.,.,44
CCOc1ccc(CCNC(=O)c2cc3ccsc3n2C)cc1OCC,.,.,/,/,/,/
Cn1nnnc1SC1CC(=O)N(c2ccccc2)C1=O (centres undefined),56,.,.,.,.,75
COc1cccc(/C=N/n2c(COc3ccccc3)n[nH]c2=S)c1OC,27,.,.,.,.,.
C1CSC2(N1)C1CC3CC2CC(C1)C31NCCS1 (centres undefined),63,.,.,.,.,45
Cc1ccc(NC(=O)c2sc(N)nc2-c2ccc([N+](=O)[O-])cc2)cc1C,.,.,.,.,.,/
O=C(NCc1ccncc1)C1Cc2c(-c3ccc4c(c3)OCO4)ccnc2O1 (centres undefined),39.9,.,/,/,/,.
CC(=O)Nc1ccc(SC(C)C(=O)NC(N)=O)cc1 (centres undefined),39,.,.,.,.,31
Cc1cccc2nc(CSc3nc4cc([N+](=O)[O-])ccc4s3)cn12,53,.,.,.,.,.
COc1ccc(C2C3=C(N=C4SCC(=O)N42)c2ccccc2CC3)cc1OC (centres undefined),54.5,.,.,.,.,.
